Measured values taken from ChEMBL document CHEMBL1149666, “Novel 1-(azacyclyl)-3-arylsulfonyl-1H-pyrrolo[2,3-b]pyridines as 5-HT6 agonists and antagonists” (Bioorg Med Chem, 2007).

Legend:
[1] = target: T1, 5-hydroxytryptamine receptor 6 (Homo sapiens, UniProt P50406); assay: Antagonist activity at human 5HT6 expressed in HeLa cells assessed as intracellular cAMP level by radioimmunoassay; assay type: functional, cell-based
Method in brief: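 Stably transfected h5-HT6 HeLa cells were washed in Krebs buffer and preincubated 5 min at 37 °C in Krebs with 500 μM IBMX. Test compound was then added at 0.1–10000 nM for 10 min at 37 °C. The reaction was stopped with 0.5 M perchloric acid, and intracellular cAMP was measured by scintillation proximity RIA. IC50 and Imax were determined in triplicate.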

[2] = target: T1, 5-hydroxytryptamine receptor 6; assay: Displacement of [3H]LSD from cloned human 5HT6 expressed in HeLa cells; assay type: cell-based
Method in brief: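 Radioligand binding used [3H]-LSD on human-cloned 5-HT6 receptors stably transfected in HeLa cells. Ki values were determined in triplicate.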

[3] = target: T1, 5-hydroxytryptamine receptor 6; assay: Agonist activity at human 5HT6 expressed in HeLa cells assessed as intracellular cAMP level by radioimmunoassay; assay type: functional, cell-based

T1 sequence (P50406 whole entry): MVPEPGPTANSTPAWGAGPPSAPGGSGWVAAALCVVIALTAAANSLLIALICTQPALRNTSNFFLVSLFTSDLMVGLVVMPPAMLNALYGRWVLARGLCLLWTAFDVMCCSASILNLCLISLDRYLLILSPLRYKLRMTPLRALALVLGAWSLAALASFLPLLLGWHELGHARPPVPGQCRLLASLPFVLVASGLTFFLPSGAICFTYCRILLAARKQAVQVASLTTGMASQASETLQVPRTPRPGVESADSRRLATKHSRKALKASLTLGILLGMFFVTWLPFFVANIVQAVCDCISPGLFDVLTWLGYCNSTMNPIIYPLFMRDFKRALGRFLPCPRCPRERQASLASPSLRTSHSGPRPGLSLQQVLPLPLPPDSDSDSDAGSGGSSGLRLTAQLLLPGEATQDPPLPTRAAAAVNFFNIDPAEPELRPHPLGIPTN

Structure (SMILES)	%max [1] [%]	IC50 [1] [nM]	Ki [2] [nM]	EC50 [3] [nM]	Imax [1] [%]
CN1CCC(n2cc(S(=O)(=O)c3ccccc3F)c3cccnc32)C1 (configuration not stated)	69	186	5.6		
CN1CCC(n2cc(S(=O)(=O)c3cccc(Cl)c3)c3cccnc32)C1 (configuration not stated)	85	142	1.5		
CN1CCCC(n2cc(S(=O)(=O)c3cc(Cl)cc(Cl)c3)c3cccnc32)C1 (configuration not stated)			3.9	38.7	
O=S(=O)(c1cccc(F)c1)c1cn(C2CCCNC2)c2ncccc12 (configuration not stated)			2.4	67	
CN1CCCC(n2cc(S(=O)(=O)c3cccc(F)c3)c3cccnc32)C1 (configuration not stated)			4.7	306	
CN1CCCC(n2cc(S(=O)(=O)c3ccc(Cl)s3)c3cccnc32)C1 (configuration not stated)			1.9	71	
O=S(=O)(c1ccc(C(F)(F)F)cc1)c1cn(C2CCCNC2)c2ncccc12 (configuration not stated)			12	414	
CN1CCCC(n2cc(S(=O)(=O)c3ccc(Cl)cc3)c3cccnc32)C1 (configuration not stated)		28	11.5		63
CC(C)N1CCCC(n2cc(S(=O)(=O)c3cccc(F)c3)c3cccnc32)C1 (configuration not stated)			3.4	172	
CN1CCC(n2cc(S(=O)(=O)c3ccccc3Cl)c3cccnc32)C1 (configuration not stated)	91	91	2.2		
O=S(=O)(c1cccc(C(F)(F)F)c1)c1cn(C2CCNC2)c2ncccc12 (configuration not stated)			1.3	520	
CC(C)N1CCCC(n2cc(S(=O)(=O)c3cccc(Br)c3)c3cccnc32)C1 (configuration not stated)		492	9.4		77
CCN1CCCC(n2cc(S(=O)(=O)c3cc(Cl)cc(Cl)c3)c3cccnc32)C1 (configuration not stated)			13.5	67	
CN1CCC(n2cc(S(=O)(=O)c3cccc(Br)c3)c3cccnc32)C1 (configuration not stated)	98	23	0.9		
O=S(=O)(c1ccccc1F)c1cn(C2CCCNC2)c2ncccc12 (configuration not stated)		50	2		100
O=S(=O)(c1ccccc1)c1cn(C2CCCNC2)c2ncccc12 (configuration not stated)			4.9	47	

Structure (SMILES)	%max [1] [%]	IC50 [1] [nM]	Ki [2] [nM]	EC50 [3] [nM]	Imax [1] [%]
O=S(=O)(c1ccccc1Cl)c1cn(C2CCCNC2)c2ncccc12 (configuration not stated)			3.7	50	
O=S(=O)(c1cccc(C(F)(F)F)c1)c1cn(C2CCCNC2)c2ncccc12 (configuration not stated)			4.6	273	
CN1CCC(n2cc(S(=O)(=O)c3ccc(F)cc3)c3cccnc32)C1 (configuration not stated)	85	213	5		
CC(C)N1CCCC(n2cc(S(=O)(=O)c3ccc(Cl)cc3)c3cccnc32)C1 (configuration not stated)		338	11.1		74
CCN1CCC(n2cc(S(=O)(=O)c3cccc(F)c3)c3cccnc32)C1 (configuration not stated)	89	132	8.3		
CCN1CCC(n2cc(S(=O)(=O)c3cccc(Cl)c3)c3cccnc32)C1 (configuration not stated)	93	120	3.3		
CCN1CCCC(n2cc(S(=O)(=O)c3ccccc3)c3cccnc32)C1 (configuration not stated)		26	3.6		58
O=S(=O)(c1cccc(Br)c1)c1cn(C2CCCNC2)c2ncccc12 (configuration not stated)			3.8	72	
O=S(=O)(c1ccc(Cl)cc1)c1cn(C2CCCNC2)c2ncccc12 (configuration not stated)		682	7.6		76
CN1CCCC(n2cc(S(=O)(=O)c3cccc(C(F)(F)F)c3)c3cccnc32)C1 (configuration not stated)			2.1	49	
CCN1CCCC(n2cc(S(=O)(=O)c3ccc(Cl)cc3)c3cccnc32)C1 (configuration not stated)		70	33.5		71
CN1CCC(n2cc(S(=O)(=O)c3ccccc3)c3cccnc32)C1 (configuration not stated)			2.5	2030	
CCN1CCC(n2cc(S(=O)(=O)c3ccccc3)c3cccnc32)C1 (configuration not stated)	75	56	11		
CN1CCC(n2cc(S(=O)(=O)c3ccc(Cl)cc3)c3cccnc32)C1 (configuration not stated)	98	95	4.2		
CCN1CCCC(n2cc(S(=O)(=O)c3ccc(Cl)s3)c3cccnc32)C1 (configuration not stated)			3.2	50	
O=S(=O)(c1cc(Cl)cc(Cl)c1)c1cn(C2CCCNC2)c2ncccc12 (configuration not stated)			6.1	297	

Results, then the compound that gave them:

%max [1] [%]	IC50 [1] [nM]	Ki [2] [nM]	EC50 [3] [nM]	Imax [1] [%]	Structure (SMILES)
		1.2	98		O=S(=O)(c1ccc(Cl)s1)c1cn(C2CCCNC2)c2ncccc12 (configuration not stated)
	10	1.4			CCN1CCC(n2cc(S(=O)(=O)c3c(Cl)nc4sccn34)c3cccnc32)C1 (configuration not stated)
	26	0.8			CN1CCC(n2cc(S(=O)(=O)c3c(Cl)nc4sccn34)c3cccnc32)C1 (configuration not stated)
96	135	4.3			O=S(=O)(c1ccc(Br)cc1)c1cn(C2CCNC2)c2ncccc12 (configuration not stated)
	8	1.7			CC(C)N1CCCC(n2cc(S(=O)(=O)c3c(Cl)nc4sccn34)c3cccnc32)C1 (configuration not stated)
		1.3	35		O=S(=O)(c1cccc(Br)c1)c1cn(C2CCNC2)c2ncccc12 (configuration not stated)
		2.7	278		O=S(=O)(c1cccc(F)c1)c1cn(C2CCNC2)c2ncccc12 (configuration not stated)
100	50	2			O=S(=O)(c1ccccc1F)c1cn(C2CCNC2)c2ncccc12 (configuration not stated)
		8.5	1650		O=S(=O)(c1ccc(F)cc1)c1cn(C2CCNC2)c2ncccc12 (configuration not stated)
		2	25		CN1CCCC(n2cc(S(=O)(=O)c3c(Cl)nc4sccn34)c3cccnc32)C1 (configuration not stated)
			80		O=S(=O)(c1cn(C2CCNC2)c2ncccc12)c1c(Cl)nc2sccn12 (configuration not stated)
		1.3	30		O=S(=O)(c1cccc(Cl)c1)c1cn(C2CCCNC2)c2ncccc12 (configuration not stated)
100	643	5.7			O=S(=O)(c1cn(C2CCNC2)c2ncccc12)c1cccc2cccnc12 (configuration not stated)
94	340	5.5			O=S(=O)(c1ccc(Cl)cc1)c1cn(C2CCNC2)c2ncccc12 (configuration not stated)
		0.7	34		CCN1CCCC(n2cc(S(=O)(=O)c3c(Cl)nc4sccn34)c3cccnc32)C1 (configuration not stated)
		0.7	66		O=S(=O)(c1cn(C2CCCNC2)c2ncccc12)c1c(Cl)nc2sccn12 (configuration not stated)
		1.5	1680		O=S(=O)(c1cccc(Cl)c1)c1cn(C2CCNC2)c2ncccc12 (configuration not stated)
